Experimental data reported in ChEMBL document CHEMBL4725418, “Design, Synthesis, and Structure-Activity Relationship Studies of Dual Inhibitors of Soluble Epoxide Hydrolase and 5-Lipoxygenase” (J Med Chem, 2020).
Converted amounts (≈) assume the structure as drawn. The source made the active and inactive calls. The calls are words filed in the database; no cut-off is given here.

Key:
[1] = Half life in Swiss CD-1 mouse at 3 mg/kg, po administered as single dose by LC-MS analysis; format: ADME, organism-based; settings: in vivo
Summary of the method: (§1)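 Male Swiss CD-1 mice received a single oral dose of 3 mg/kg in 1% methylcellulose/Tween80 (99:1); nine mice treated, three vehicle controls, three mice per time point. Serum analyzed by LC-MS for concentration–time profile.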

[2] = Cmax in Swiss CD-1 mouse at 3 mg/kg, po administered as single dose by LC-MS analysis; format: ADME, organism-based; design: route oral, dose 3 mg/kg; settings: in vivo; summary of the method: as §1
[3] = Tmax in Swiss CD-1 mouse at 3 mg/kg, po administered as single dose by LC-MS analysis; format: ADME, organism-based; settings: in vivo; summary of the method: as §1
[4] = biological target: T1, Polyunsaturated fatty acid 5-lipoxygenase (Homo sapiens, UniProt P09917); test: Inhibition of 5-LOX (unknown origin) expressed in Escherichia coli BL21-(DE3) pre-incubated for 15 mins before AA substrate addition and measured after 10 mins by HPLC/UV assay
T1 sequence (P09917 whole entry): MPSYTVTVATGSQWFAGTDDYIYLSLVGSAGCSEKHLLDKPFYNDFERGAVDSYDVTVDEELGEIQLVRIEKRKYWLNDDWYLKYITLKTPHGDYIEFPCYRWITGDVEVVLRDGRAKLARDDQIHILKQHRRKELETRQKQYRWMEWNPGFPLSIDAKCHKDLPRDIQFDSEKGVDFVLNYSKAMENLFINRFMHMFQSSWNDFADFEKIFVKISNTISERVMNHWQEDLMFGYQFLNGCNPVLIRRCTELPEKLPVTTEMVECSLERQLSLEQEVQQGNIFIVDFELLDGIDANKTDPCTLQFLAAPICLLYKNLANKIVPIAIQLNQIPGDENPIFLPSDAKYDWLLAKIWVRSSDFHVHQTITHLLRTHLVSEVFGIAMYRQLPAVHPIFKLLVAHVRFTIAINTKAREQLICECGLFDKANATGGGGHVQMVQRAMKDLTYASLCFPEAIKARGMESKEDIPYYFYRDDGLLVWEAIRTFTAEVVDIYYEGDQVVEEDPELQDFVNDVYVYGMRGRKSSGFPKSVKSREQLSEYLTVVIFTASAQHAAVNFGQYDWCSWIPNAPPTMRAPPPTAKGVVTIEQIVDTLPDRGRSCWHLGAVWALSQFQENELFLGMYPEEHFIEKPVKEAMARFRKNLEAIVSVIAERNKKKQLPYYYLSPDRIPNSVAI
Summary of the method: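 Recombinant 5-LOX activity measured with arachidonic acid as substrate; product formation monitored by HPLC. IC50 from at least three independent determinations (n ≥ 3), reported with 95% confidence interval.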

HepG2 = test: Cytotoxicity in human HepG2 cells assessed as effect on cell viability up to 25 uM incubated for 48 hrs by CellTiter-Glo luminescent cell viability assay; format: cell-based; settings: hepg2, 48 h
Summary of the method: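 Cell viability measured by CellTiter-Glo luminescence, quantifying ATP as an indicator of viable cells.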

[5] = Metabolic stability in rat liver microsomes assessed as compound remaining after 60 mins; format: ADME, Microsome; settings: read-out: Stabilty
Summary of the method: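 Compound incubated with rat liver microsomes for 60 min; percent parent compound remaining determined; n ≥ 3.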

[6] = Solubility in pH 7.4 DPBS buffer; format: physicochemical
[7] = biological target: T2, Polyunsaturated fatty acid lipoxygenase ALOX12 (Homo sapiens) (UniProt P18054); test: Activation of 12-LOX in human PMNL pre-incubated for 15 mins before addition of AA and A23187 and measured after 10 mins by HPLC/UV assay; settings: filed as activator, time 25.0 min
T2 sequence (whole entry): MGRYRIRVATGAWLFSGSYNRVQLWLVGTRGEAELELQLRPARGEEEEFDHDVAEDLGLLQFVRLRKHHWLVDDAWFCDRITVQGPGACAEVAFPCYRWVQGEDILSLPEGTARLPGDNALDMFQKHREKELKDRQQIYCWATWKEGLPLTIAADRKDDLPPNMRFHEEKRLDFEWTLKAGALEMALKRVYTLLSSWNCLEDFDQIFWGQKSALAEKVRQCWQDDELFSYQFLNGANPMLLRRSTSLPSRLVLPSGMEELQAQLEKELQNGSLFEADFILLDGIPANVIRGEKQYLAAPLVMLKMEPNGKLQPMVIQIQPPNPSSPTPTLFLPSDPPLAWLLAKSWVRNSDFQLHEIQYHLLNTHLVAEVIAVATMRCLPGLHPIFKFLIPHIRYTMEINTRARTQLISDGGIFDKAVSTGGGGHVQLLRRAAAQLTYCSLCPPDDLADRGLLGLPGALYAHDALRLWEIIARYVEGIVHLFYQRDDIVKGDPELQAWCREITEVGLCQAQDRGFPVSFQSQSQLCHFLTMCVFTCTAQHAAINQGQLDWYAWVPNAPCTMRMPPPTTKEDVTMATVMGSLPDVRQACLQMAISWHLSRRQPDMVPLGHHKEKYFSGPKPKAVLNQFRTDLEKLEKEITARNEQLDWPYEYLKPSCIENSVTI

[8] = T>IC50 in Swiss CD-1 mouse at 3 mg/kg, po administered as single dose by LC-MS analysis; format: ADME, organism-based; settings: in vivo; summary of the method: as §1
Mus musculus [9] = organism: Mus musculus; test: Inhibition of sEH in naive mouse assessed as increase in plasma EET/DHET ratio level; format: functional
Summary of the method: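 Plasma from naive mice given a single oral 3 mg/kg dose analyzed for EET/DHET ratio as a read-out of sEH inhibition.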

Mus musculus [10] = test: Anti-fibrotic activity in C57BL/6 mouse model of unilateral ureter obstruction-induced kidney inflammation and fibrosis assessed as inhibition of tubulo-interstitial fibrosis by measuring reduced blue staining of collagen fibers in AZAN-stained sections at 3 mg/kg, ip dosed daily for 7 days by AZAN trichrome staining method; format: functional, organism-based; settings: time 7.0 day
Summary of the method: (§2)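 Mice with unilateral ureter obstruction to induce kidney inflammation and fibrosis, given compound or vehicle intraperitoneally. Ligated (UUO) and contralateral kidneys taken at day 7. Fibrosis read by AZAN and Sirius Red staining, with Sirius Red imaged under bright and polarized light. Macrophages detected by F4/80 staining, quantified as positive area. Col1a1, FN1, TNFα and Ccl2 mRNA measured in whole-kidney homogenates by real-time qRT-PCR normalized to GAPDH.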

Mus musculus [11] = test: Anti-fibrotic activity in C57BL/6 mouse model of unilateral ureter obstruction-induced kidney inflammation and fibrosis assessed as inhibition of tubulo-interstitial fibrosis by measuring reduced fibrillar collagen at 3 mg/kg, ip dosed daily for 7 days by Sirius red staining method; format: functional, organism-based; settings: time 7.0 day; summary of the method: as §2
Mus musculus [12] = test: Anti-fibrotic activity in C57BL/6 mouse model of unilateral ureter obstruction-induced kidney inflammation and fibrosis assessed as reduction in Col1a1 mRNA expression at 3 mg/kg, ip dosed daily for 7 days by real-time qPCR analysis; format: functional, organism-based; settings: time 7.0 day; summary of the method: as §2
Mus musculus [13] = test: Anti-fibrotic activity in C57BL/6 mouse model of unilateral ureter obstruction-induced kidney inflammation and fibrosis assessed as reduction in FN1 mRNA expression at 3 mg/kg, ip dosed daily for 7 days by real-time qPCR analysis; format: functional, organism-based; settings: time 7.0 day; summary of the method: as §2
Mus musculus [14] = test: Anti-fibrotic activity in C57BL/6 mouse model of unilateral ureter obstruction-induced kidney inflammation and fibrosis assessed as reduction in macrophage infiltration into the obstructed kidney at 3 mg/kg, ip dosed daily for 7 days by F4/80 antibody staining based assay; format: functional, organism-based; settings: time 7.0 day; summary of the method: as §2
Mus musculus [15] = test: Anti-inflammatory activity in C57BL/6 mouse model of unilateral ureter obstruction-induced kidney inflammation and fibrosis assessed as reduction in Ccl2 mRNA expression at 3 mg/kg, ip dosed daily for 7 days by real-time qPCR analysis; format: functional, organism-based; settings: time 7.0 day; summary of the method: as §2

## C[C@H](C#Cc1cccc(C(=O)NCCC(c2ccc(F)cc2)c2ccc(F)cc2)c1)N(O)C(N)=O
[1]
  half-life: 1.3 h
[2]
  Cmax: 700 nM
[3]
  Tmax: 1 h
[4]
  IC50: 110 nM
HepG2
  Activity: Non-Toxic
[5]
  remaining at 1 h: 50%
[6]
  solubility: 3 µM (≈ 1.43 µg/mL)
[7]
  Activity: Active
[8]
  T>IC50: 3 h
Mus musculus [9]
  Activity: Active
Mus musculus [10]
  Activity: Active
Mus musculus [11]
  Activity: Active
Mus musculus [12]
  Activity: Active
Mus musculus [13]
  Activity: Active
Mus musculus [14]
  Activity: Active
Mus musculus [15]
  Activity: Active
